Measurements published in PMC11965407 (Translational Psychiatry, 2025).
“Also recorded” adds a separate entry of the source. Counter-ions that a name gives are not always drawn. Like-named read-outs stand apart in the source and are kept apart here.

Experiments:
neuronal Kv7 = details: read-out: IC50, neuronal Kv7 inhibition; cited from earlier work
Kv7.1-Kv7.4 channels = details: read-out: IC50, inhibition of Kv7.1-Kv7.4 channels; cited from earlier work
Kv7.2/Kv7.3 channels = Kv7.2/Kv7.3 channels (Homo sapiens, UniProt O43525+O43526); format: cell-based
Method in brief: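 CHO cells stably expressing Kv7.2/Kv7.3 were grown in F12 with 10% FBS and 600 μg/mL G418. Cells were recorded by amphotericin B (250 μg/mL) perforated patch at room temperature. Internal was KCl 150, MgCl2 5, HEPES 10 mM, pH 7.4; external was NaCl 160, KCl 2.5, MgCl2 1, CaCl2 2, glucose 10, HEPES 20 mM, pH 7.4. Current was measured at 0 mV. Activation used −110 to 30 mV steps (10 mV increments) then 0 mV, with a Boltzmann fit. IC50 came from a logistic fit; τ from a single exponential.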

[1] = system: native M-current in hippocampal neurons; experiment: Native M-current recording in cultured hippocampal neurons; format: cell-based, rat; details: measured at −20 mV
Kv7.2 channel [2] = molecular target: T1, Kv7.2 channel (Homo sapiens, UniProt O43526); experiment: Single-channel recordings; format: cell-based
Method in brief: (§1)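 Cell-attached single-channel recording was done at room temperature on transfected HEK293T cells. Pipettes (8–10 MΩ) held bath solution: NaCl 150, KCl 5, MgCl2 1, CaCl2 2, HEPES 10 mM, pH 7.4. Data were […] and filtered at 0.8–1 kHz. Patch potential of 0 mV was set from Vm = RMP − Vpipette, with RMP from current clamp. Open probability and conductance came from all-point amplitude histograms, with recordings before and after drug.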

hippocampal neurons = format: cell-based, rat; details: for depolarizing shift of resting membrane potential (RMP): hippocampal neurons
Kv7.5 [3] = details: read-out: IC50, inhibition of Kv7.5; cited from earlier work
Kv7.4 = Kv7.4 (Homo sapiens, UniProt P56696); experiment: Perforated whole-cell patch-clamp of Kv7.4 current in transfected HEK293T cells; format: cell-based
F304A Kv7.2 channel = experiment: Whole-cell patch-clamp of F304A Kv7.2 mutant in HEK293T cells; format: cell-based, human; details: 10 or 30 µM paroxetine, vs WT Kv7.2
Method in brief: (§2)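 Alanine point mutants of human Kv7.2 were made by site-directed mutagenesis and verified by sequencing. Wild-type or mutant channels were expressed in HEK293T cells and recorded by perforated whole-cell patch clamp at room temperature. Currents were recorded before and after 10 or 30 µM test compound, and inhibition was normalized and compared with wild-type Kv7.2. n = 3–6.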

L299A Kv7.2 channel = L299A Kv7.2 channel (Homo sapiens, UniProt O43526, L299A); experiment: Whole-cell patch-clamp of L299A Kv7.2 mutant in HEK293T cells; format: cell-based; details: HEK-293T, read-out: inhibition of F299A Kv7.2 current
Method in brief: as §2

Kv7.1 = Kv7.1 (Homo sapiens, UniProt P51787); experiment: Perforated whole-cell patch-clamp of Kv7.1 current in transfected HEK293T cells; format: cell-based
F305A Kv7.2 channel = F305A Kv7.2 channel (Homo sapiens, UniProt O43526, F305A); experiment: Whole-cell patch-clamp of F305A Kv7.2 mutant in HEK293T cells; format: cell-based; details: 10 or 30 µM paroxetine, vs WT Kv7.2
Method in brief: as §2

Kv3.1 channels = details: read-out: IC50, Kv3.1 channels; cited from earlier work
Kv7.5 [4] = molecular target: Kv7.5 (Homo sapiens, UniProt Q9NR82); experiment: Perforated whole-cell patch-clamp of Kv7.5 current in transfected HEK293T cells; format: cell-based
Method in brief: (§3)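 Human Kv7.2 or Kv7.5 cDNA in pcDNA3.1 was co-transfected with GFP into HEK293T cells using lipofectamine 2000 and recorded 24 h later. Recording used perforated patch (amphotericin B 250 μg/mL in pipette) with internal KCl 150, MgCl2 5, HEPES 10 mM, pH 7.4, and external NaCl 160, KCl 2.5, MgCl2 1, CaCl2 2, glucose 10, HEPES 20 mM, pH 7.4, at room temperature. IC50 came from a logistic fit, activation curves from Boltzmann fits, and τ values from single exponentials (activation 0 mV, deactivation −120 mV).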

W236A Kv7.2 channel = W236A Kv7.2 channel (Homo sapiens, UniProt O43526, W236A); experiment: Whole-cell patch-clamp of W236A Kv7.2 mutant in HEK293T cells; format: cell-based; details: HEK-293T, read-out: inhibition of W236A Kv7.2 current
Method in brief: as §2

[5] = molecular target: Kv7.2 D212A/Kv7.3 heteromeric channels (Homo sapiens, UniProt O43525+O43526, D212A); experiment: Whole-cell patch-clamp of Kv7.2 D212A/Kv7.3 heteromeric channels; format: cell-based
[6] = daily dosage of 20 mg, patients with depression; cited from earlier work
[7] = molecular target: Kv7.2/Kv7.3 single-channels (Homo sapiens, UniProt O43525+O43526); experiment: Single-channel recordings; format: cell-based; details: paroxetine 3 μΜ
Method in brief: as §1

GIRK1/2 channels = details: read-out: IC50, GIRK1/2 channels; cited from earlier work
F240A Kv7.2 channel = F240A Kv7.2 channel (Homo sapiens, UniProt O43526, F240A); experiment: Whole-cell patch-clamp of F240A Kv7.2 mutant in HEK293T cells; format: cell-based; details: HEK-293T, read-out: inhibition of F240A Kv7.2 current
Method in brief: as §2

Kv7.2 D212A channel = Kv7.2 D212A channel (Homo sapiens, UniProt O43526, D212A); experiment: Whole-cell patch-clamp of Kv7.2 D212A mutant channel; format: cell-based
Kv7.2 channel [8] = molecular target: T1, Kv7.2 channel; experiment: Perforated whole-cell patch-clamp of Kv7.2 current in transfected HEK293T cells; format: cell-based
Method in brief: as §3

Sequence of Kv7.4 (P56696 whole entry): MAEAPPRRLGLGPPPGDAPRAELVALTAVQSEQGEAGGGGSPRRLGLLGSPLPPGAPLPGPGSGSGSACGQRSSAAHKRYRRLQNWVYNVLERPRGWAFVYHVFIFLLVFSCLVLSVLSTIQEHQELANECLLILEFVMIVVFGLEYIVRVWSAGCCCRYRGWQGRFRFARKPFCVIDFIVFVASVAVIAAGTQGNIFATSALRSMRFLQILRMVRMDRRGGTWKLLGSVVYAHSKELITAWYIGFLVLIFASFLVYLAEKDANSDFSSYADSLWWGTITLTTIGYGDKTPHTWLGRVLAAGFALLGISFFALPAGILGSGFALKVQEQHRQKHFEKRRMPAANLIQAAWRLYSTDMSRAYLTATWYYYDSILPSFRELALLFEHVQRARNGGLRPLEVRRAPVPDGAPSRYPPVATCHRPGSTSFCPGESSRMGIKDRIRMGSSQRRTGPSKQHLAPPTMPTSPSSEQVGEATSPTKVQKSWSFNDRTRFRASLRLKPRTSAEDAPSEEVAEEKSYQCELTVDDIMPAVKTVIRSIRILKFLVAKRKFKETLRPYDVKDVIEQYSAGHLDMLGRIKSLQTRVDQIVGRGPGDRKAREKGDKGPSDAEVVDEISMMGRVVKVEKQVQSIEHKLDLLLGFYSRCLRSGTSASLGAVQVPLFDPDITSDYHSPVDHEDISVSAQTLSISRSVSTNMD
Sequence of Kv7.5 (Homo sapiens, UniProt Q9NR82) (Q9NR82 whole entry): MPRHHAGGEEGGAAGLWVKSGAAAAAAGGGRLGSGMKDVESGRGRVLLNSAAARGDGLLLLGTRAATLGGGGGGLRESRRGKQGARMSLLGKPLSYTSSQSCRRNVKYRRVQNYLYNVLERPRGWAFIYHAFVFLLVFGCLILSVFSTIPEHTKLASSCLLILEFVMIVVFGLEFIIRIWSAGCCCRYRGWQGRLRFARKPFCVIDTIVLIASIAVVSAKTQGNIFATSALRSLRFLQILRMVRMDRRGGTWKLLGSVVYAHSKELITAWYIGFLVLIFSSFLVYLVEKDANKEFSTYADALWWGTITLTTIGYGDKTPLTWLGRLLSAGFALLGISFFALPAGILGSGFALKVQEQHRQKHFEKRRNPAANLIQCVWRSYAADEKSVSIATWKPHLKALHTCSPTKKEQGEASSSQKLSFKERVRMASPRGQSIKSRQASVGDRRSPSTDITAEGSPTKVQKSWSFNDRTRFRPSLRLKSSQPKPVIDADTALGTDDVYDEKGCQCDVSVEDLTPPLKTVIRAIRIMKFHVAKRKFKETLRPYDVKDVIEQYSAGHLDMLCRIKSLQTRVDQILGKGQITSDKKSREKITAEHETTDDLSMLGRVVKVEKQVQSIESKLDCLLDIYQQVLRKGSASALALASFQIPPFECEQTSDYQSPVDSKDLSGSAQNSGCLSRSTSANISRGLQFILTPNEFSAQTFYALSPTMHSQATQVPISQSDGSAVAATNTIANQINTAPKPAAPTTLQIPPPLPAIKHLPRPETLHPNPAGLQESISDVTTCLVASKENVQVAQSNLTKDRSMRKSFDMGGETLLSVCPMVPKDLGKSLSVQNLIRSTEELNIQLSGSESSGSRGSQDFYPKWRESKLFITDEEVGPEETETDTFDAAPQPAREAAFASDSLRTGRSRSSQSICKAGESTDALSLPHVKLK
Sequence of Kv7.1 (P51787 whole entry): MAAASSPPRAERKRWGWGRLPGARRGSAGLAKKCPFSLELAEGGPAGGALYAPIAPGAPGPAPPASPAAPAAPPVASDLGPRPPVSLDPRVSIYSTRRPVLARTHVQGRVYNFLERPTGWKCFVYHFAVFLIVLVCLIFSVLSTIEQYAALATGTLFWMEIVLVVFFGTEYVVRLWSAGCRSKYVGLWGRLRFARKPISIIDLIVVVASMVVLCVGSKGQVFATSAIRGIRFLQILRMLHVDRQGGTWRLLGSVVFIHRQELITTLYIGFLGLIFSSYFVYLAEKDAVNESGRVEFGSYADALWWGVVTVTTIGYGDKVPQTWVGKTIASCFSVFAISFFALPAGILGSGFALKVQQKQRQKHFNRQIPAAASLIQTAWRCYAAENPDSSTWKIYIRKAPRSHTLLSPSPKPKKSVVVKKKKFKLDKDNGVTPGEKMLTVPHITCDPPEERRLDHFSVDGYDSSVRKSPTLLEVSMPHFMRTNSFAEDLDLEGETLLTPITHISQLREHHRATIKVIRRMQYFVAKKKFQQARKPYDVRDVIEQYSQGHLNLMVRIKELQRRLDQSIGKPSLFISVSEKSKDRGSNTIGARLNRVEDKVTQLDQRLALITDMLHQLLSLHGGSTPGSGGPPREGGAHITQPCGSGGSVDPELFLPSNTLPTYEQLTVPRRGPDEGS

For `CC[C@H](C(=O)Nc1ccccc1N1CCCC1)c1ccccc1` [ML252], the IC50 (neuronal Kv7) is given as 1 to 6 µM.
For `O=C1c2ccccc2C(Cc2ccncc2)(Cc2ccncc2)c2ccccc21` [XE991], the IC50 (Kv7.1-Kv7.4 channels) is given as 1 to 5 µM, the “inhibition of Kv7.2/Kv7.3 currents recorded at 0 mV” value (Kv7.2/Kv7.3 channels; 3 μM, CHO cells, n = 5) is given as 81.4 ± 1.5% and the “inhibition of M-current” value ([1]; 3 μΜ) is given as 21.2 ± 2.0%. For the same compound, the “Kv7.2 single-channel open probability” value (Kv7.2 channel [2]; XE991 3 μΜ, control 0.21 ± 0.02) was 0.05 ± 0.01, the Kv7.2 single-channel conductance (Kv7.2 channel [2]; XE991 3 μΜ, control 7.7 ± 0.8 pS) was 8.0 ± 0.4 pS and the “firings in hippocampal neurons” value (hippocampal neurons; 3 μM XE991, n = 6) was “increased firings”. The “depolarizing shift of resting membrane potential (RMP)” value (hippocampal neurons; 1 μΜ) was 6.2 ± 2.2 mV, the “depolarizing shift of resting membrane potential (RMP)” value (hippocampal neurons; 3 μΜ) was 9.7 ± 1.2 mV and the IC50 (Kv7.5 [3]) was about 60 µM.
With `Fc1ccc([C@@H]2CCNC[C@H]2COc2ccc3c(c2)OCO3)cc1` [paroxetine, paroxetine hydrochloride] the “V1/2 of Kv7.4 in presence of paroxetine” value (Kv7.4; paroxetine 20 μM, control −14.4 ± 3.6 mV) was −15.2 ± 4.3 mV, the “τdeactivation (−120 mV) of Kv7.4” value (Kv7.4; paroxetine, control 12.1 ± 1.3 ms) was 10.9 ± 1.6 ms and the “τactivation (0 mV) of Kv7.4” value (Kv7.4; paroxetine, control 131.5 ± 23.6 ms) was 131.3 ± 22.9 ms. For the same compound, the “reduction of channel sensitivity to paroxetine by F304A mutation” value (F304A Kv7.2 channel) was “three-fold”, the inhibition at 10 µM (L299A Kv7.2 channel) was 59.4 ± 10.4% and the IC50 (Kv7.1) was 71.8 ± 7.9 µM. For the same compound, the “V1/2 of Kv7.1 in presence of paroxetine” value (Kv7.1; paroxetine 50 μM, control −3.2 ± 2.1 mV, P < 0.05) was 4.6 ± 2.1 mV, the “τdeactivation (−120 mV) of Kv7.1” value (Kv7.1; paroxetine near its IC50, control 39.9 ± 3.3 ms) was 27.9 ± 3.6 ms and the IC50 (Kv7.2/Kv7.3 channels) was 3.6 ± 0.2 µM. The inhibition at 3 µM (Kv7.2/Kv7.3 channels; CHO, read-out: inhibition of Kv7.2/Kv7.3 currents recorded at 0 mV) was 62.8 ± 6.5%, the “τdeactivation (−120 mV) of Kv7.2/Kv7.3” value (Kv7.2/Kv7.3 channels; paroxetine 3 μΜ, control 14.4 ± 1.1 ms) was 12.6 ± 0.7 ms and the “τactivation (0 mV) of Kv7.2/Kv7.3” value (Kv7.2/Kv7.3 channels; paroxetine 3 μΜ, control 94.5 ± 11.0 ms) was 112.8 ± 9.0 ms. The “V1/2 (half activation voltage) of Kv7.2/Kv7.3 in presence of paroxetine” value (Kv7.2/Kv7.3 channels; paroxetine 3 μΜ, control −3.9 ± 1.2 mV, not significant) was −7.5 ± 3.5 mV, the “effect of F305A mutation on paroxetine-mediated inhibition of Kv7.2” value (F305A Kv7.2 channel) was “no notable effect; also recorded: does not significantly affect” and the IC50 (Kv3.1 channels) was 9.4 ± 0.5 µM. The IC50 (Kv7.5 [4]) was 37.2 ± 5.2 µM, the “V1/2 of Kv7.5 in presence of paroxetine” value (Kv7.5 [4]; paroxetine 20 μM, control −32.7 ± 5.7 mV) was −33.6 ± 6.1 mV and the “τdeactivation (−120 mV) of Kv7.5” value (Kv7.5 [4]; paroxetine, control 36.7 ± 1.7 ms) was 35.4 ± 5.0 ms. For the same compound, the “τactivation (0 mV) of Kv7.5” value (Kv7.5 [4]; paroxetine, control 77.4 ± 5.3 ms) was 79.8 ± 17.6 ms, the “inhibition of M-current” value ([1]; 3 μΜ) was 31.5 ± 4.6% and the “inhibition of M-current” value ([1]; 10 μΜ) was 52.4 ± 2.0%. The “Kv7.2 single-channel open probability” value (Kv7.2 channel [2]; paroxetine 10 μM, 0 mV, cell-attached, control 0.19 ± 0.01) was 0.09 ± 0.01, the Kv7.2 single-channel conductance (Kv7.2 channel [2]; paroxetine 10 μM, control 7.7 ± 0.4 pS) was 7.7 ± 0.7 pS and the inhibition at 10 µM (W236A Kv7.2 channel) was 43.8 ± 6.8%. For the same compound, the “resting membrane potential after drug” value (hippocampal neurons; 3 μΜ, from −57.2 ± 3.4 mV) was −48.6 ± 2.4 mV, the “resting membrane potential after drug” value (hippocampal neurons; 10 μΜ, from −62.2 ± 1.7 mV) was −48.5 ± 2.0 mV and the “firing activity of hippocampal neurons in response to current injection” value (hippocampal neurons; paroxetine at 3 and 10 μΜ) was “significantly increased”. The IC50 [5] was 9.2 ± 1.3 µM, the “reduction of inhibitory effect by D212A mutation versus wild type” value ([5]; Kv7.2 D212A/Kv7.3 vs Kv7.2/Kv7.3) was “approximately three-fold” and the brain concentrations [6] was 2000 to 14000 nM. For the same compound, the “open probability of Kv7.2/Kv7.3 single-channels” value ([7]; 0 mV, cell-attached, control 0.28 ± 0.01) was 0.13 ± 0.01, the “single-channel conductance of Kv7.2/Kv7.3” value ([7]; control 10.9 ± 1.1 pS, not altered) was 10.4 ± 0.9 pS and the IC50 (GIRK1/2 channels) was 13.8 ± 2.9 µM. The inhibition at 10 µM (F240A Kv7.2 channel) was 46.9 ± 9.7%, the IC50 (Kv7.2 D212A channel) was 41 ± 5.6 µM and the “reduction of inhibitory effect by D212A mutation versus wild type” value (Kv7.2 D212A channel; Kv7.2 D212A vs Kv7.2) was “approximately three-fold”. For the same compound, the IC50 (Kv7.2 channel [8]) was 12.3 ± 6.5 µM, the inhibition at 10 µM (Kv7.2 channel [8]; HEK-293T, read-out: inhibition of WT Kv7.2 current) was 56.6 ± 2.9% and the “τdeactivation (−120 mV) of Kv7.2” value (Kv7.2 channel [8]; paroxetine 10 μM, control 24.9 ± 10.0 ms) was 18.6 ± 6.9 ms. The “τactivation (0 mV) of Kv7.2” value (Kv7.2 channel [8]; paroxetine 10 μM, control 132.6 ± 15.0 ms) was 141.7 ± 15.8 ms and the “V1/2 of Kv7.2 in presence of paroxetine” value (Kv7.2 channel [8]; paroxetine 10 μM, control −12.0 ± 0.8 mV) was −9.1 ± 2.0 mV.
